These results are taken from ChEMBL document CHEMBL3425488, “Novel histone deacetylase inhibitors induce growth arrest, apoptosis, and differentiation in sarcoma cancer stem cells” (J Med Chem, 2015).

For assay [1], the system named is HOS. In words: Cytotoxicity against HOS cells assessed as cell viability at 10 to 100 uM after 72 hrs by MTT assay. In kind it is functional, cell-based. To be noted: Homo sapiens.
The test system of assay [2] is MG-63. In words: Cytotoxicity against human MG63 cells assessed as cell viability at 10 to 100 uM after 72 hrs by MTT assay. The format is functional, cell-based. The gist of the method: (§1)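 Sarcosphere-derived CSC cultures exposed 72 h to concentrations from 100 μM down to 0.1 μM. Viability compared with DMSO-only treated cells. IC50 calculated by linear regression.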
For orientation: Tetrazolium dyes change colour on reduction, which living cells bring about.

Assay [3] deals with RD. In words: Cytotoxicity against human RD cells assessed as cell viability at 10 to 100 uM after 72 hrs by MTT assay. In kind it is functional, cell-based.
Assay [4] deals with A204. Put plainly: Cytotoxicity against human A204 cells assessed as cell viability at 10 to 100 uM after 72 hrs by MTT assay. In kind it is functional, cell-based.
Assay [5] relates to SK-ES1. In words: Cytotoxicity against human SK-ES-1 cells assessed as cell viability at 10 to 100 uM after 72 hrs by MTT assay. In kind it is functional, cell-based. The method, boiled down: as §1
In assay [6] the test system is A673. In words: Cytotoxicity against human A673 cells assessed as cell viability at 10 to 100 uM after 72 hrs by MTT assay. The format is functional, cell-based. The method, boiled down:
as §1

Assay [7] can be described thus: Cytotoxicity against human MG63 cells assessed as inhibition of cell viability after 72 hrs by MTT assay. In kind it is functional, MG-63. The method, boiled down: (§2)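 Stem-like cells were taken from sarcosphere cultures and exposed for 72 h to concentrations from 100 μM down to 0.1 μM. Viability was compared with cells given DMSO vehicle alone. IC50 was calculated by linear regression of the dose-response curves.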

The nature of assay [8]: Cytotoxicity against human SK-ES-1 cells assessed as inhibition of cell viability after 72 hrs by MTT assay. The format is functional, SK-ES1. The method, boiled down:
as §2

The source made the active and inactive calls. No cut-off for these calls is given here.

For `O=c1nc2oc3ccc4ccccc4c3cc-2c(=O)n1-c1ccccc1`, the result in assay [1], in assay [2], in assay [3], in assay [4], in assay [5] and in assay [6] was Active.
With `Cn1c(/C=C/C(=O)NO)ccc1/C=C/C(=O)c1cccc(F)c1`, the INH was determined as 38.3 µM in assay [7] and 50.7 µM in assay [8].
